Assay results: ChEMBL document CHEMBL2390924, “Further studies on bis-charged tetraazacyclophanes as potent inhibitors of small conductance Ca(2+)-activated K+ channels” (Eur J Med Chem, 2013)

Key:
[1] = target: Small conductance calcium-activated potassium channel protein 3 (Rattus norvegicus) (UniProt P70605); assay: Inhibition of KCa2.3 in Sprague-Dawley rat superior cervical ganglion neurons assessed as inhibition of afterhyperpolarization by electrophysiological assay relative to UCL1848
In short: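 AHP recorded from rat sympathetic ganglion neurons. The equi-effective molar ratio is the test-compound concentration giving 50% AHP inhibition divided by the UCL 1848 concentration giving 50% inhibition, both measured in the same experiment. Each compound was tested on 3–5 neurons.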
Target sequence in this assay (P70605 whole entry): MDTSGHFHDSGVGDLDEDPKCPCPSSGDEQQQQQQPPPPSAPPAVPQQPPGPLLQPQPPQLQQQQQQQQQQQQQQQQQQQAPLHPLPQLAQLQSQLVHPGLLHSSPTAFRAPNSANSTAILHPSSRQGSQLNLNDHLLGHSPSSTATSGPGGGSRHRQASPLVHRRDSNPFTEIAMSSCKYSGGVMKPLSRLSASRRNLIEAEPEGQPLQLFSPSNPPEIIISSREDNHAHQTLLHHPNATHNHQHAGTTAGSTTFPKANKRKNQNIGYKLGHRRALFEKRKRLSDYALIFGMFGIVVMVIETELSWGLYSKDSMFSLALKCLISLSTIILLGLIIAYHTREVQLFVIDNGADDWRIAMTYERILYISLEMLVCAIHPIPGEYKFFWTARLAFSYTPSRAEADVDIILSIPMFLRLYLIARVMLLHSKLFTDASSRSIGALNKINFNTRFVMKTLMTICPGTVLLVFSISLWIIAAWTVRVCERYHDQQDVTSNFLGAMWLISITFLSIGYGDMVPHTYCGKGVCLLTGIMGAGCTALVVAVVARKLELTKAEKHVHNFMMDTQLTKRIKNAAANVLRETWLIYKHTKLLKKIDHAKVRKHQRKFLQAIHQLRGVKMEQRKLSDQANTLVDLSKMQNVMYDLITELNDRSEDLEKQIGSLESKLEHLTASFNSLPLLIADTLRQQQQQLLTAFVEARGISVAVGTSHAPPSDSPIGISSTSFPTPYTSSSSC

[2] = target: Small conductance calcium-activated potassium channel protein 3 (Rattus norvegicus, UniProt P70605); assay: Inhibition of KCa2.3 in Sprague-Dawley rat superior cervical ganglion neurons assessed as inhibition of afterhyperpolarization by electrophysiological assay
In short: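 Afterhyperpolarization (AHP) recorded from rat sympathetic ganglion neurons. The reported value is the concentration giving a 50% reduction in AHP amplitude.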

[3] = target: Small conductance calcium-activated potassium channel protein 3 (Rattus norvegicus) (UniProt P70605); assay: Inhibition of KCa2.3 in rat superior cervical ganglion neurons
Target sequence in this assay (P70605 whole entry, looked up): as the sequence (P70605 whole entry) above

[4] = target: Small conductance calcium-activated potassium channel protein 3 (Rattus norvegicus) (UniProt P70605); assay: Inhibition of KCa2.3 in Sprague-Dawley rat superior cervical ganglion neurons assessed as inhibition of afterhyperpolarization by electrophysiological assay relative to dequalinium
In short: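 AHP recorded from rat sympathetic ganglion neurons. The equi-effective molar ratio is the concentration giving 50% AHP inhibition relative to that of dequalinium, used as the comparator instead of UCL 1848.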
Target sequence in this assay (P70605 whole entry): as above

Small conductance calcium-activated potassium channel protein 3, sequence (P70605 whole entry): as above

| EMR [1] | IC50 [2] [nM] | IC50 [3] [nM] | EMR [4] | Compound |
| --- | --- | --- | --- | --- |
| 1.1 | 3 |  |  | Clc1ccc2c(c1)c1cc[n+]2CCCCC[n+]2ccc(c3cc(Cl)ccc32)NCCCCCN1 |
| 25 | 123 |  |  | c1ccc(CN2CCCCCN(Cc3ccccc3)c3cc[n+](c4ccccc34)CCCCC[n+]3ccc2c2ccccc23)cc1 |
| 1.7 | 3.8 |  |  | CC1CC[n+]2ccc(c3ccccc32)NCCCCCNc2cc[n+](c3ccccc23)CC1 |
| 11 | 37 |  |  | c1ccc2c(c1)c1cc[n+]2CCSCC[n+]2ccc(c3ccccc32)NCCOCCN1 |
| 19 | 42 |  |  | C1=C\C[n+]2ccc(c3ccccc32)NCCCCCNc2cc[n+](c3ccccc23)C/1 |
| 3.6 | 12 |  |  | O=C1CCNc2cc[n+](c3ccccc23)CCCCC[n+]2ccc(c3ccccc32)NCC1 |
|  |  | 60 |  | c1ccc2c(c1)c1cc[n+]2CCCCC[n+]2ccc(c3ccccc32)NCc2ccc(cc2)CN1 |
| 3.1 | 6.8 |  |  | COc1ccc2c(c1)c1cc[n+]2CCCCC[n+]2ccc(c3cc(OC)ccc32)NCCCCCN1 |
| 12 | 42 |  |  | c1ccc2c(c1)c1cc[n+]2CCSCC[n+]2ccc(c3ccccc32)NCCSCCN1 |
| 153 | 394 |  |  | Oc1c2cccc1CNc1cc[n+](c3ccccc13)CCCCC[n+]1ccc(c3ccccc31)NC2 |
| 6.1 | 13 |  |  | C1=C\CNc2cc[n+](c3ccccc23)CCCCC[n+]2ccc(c3ccccc32)NC/1 |
| 5.3 | 18 |  |  | c1ccc2c(c1)c1cc[n+]2CCCCC[n+]2ccc(c3ccccc32)NCCSCCN1 |
| 5.9 | 15 |  |  | FC(F)(F)Oc1ccc2c(c1)c1cc[n+]2Cc2cccc(c2)C[n+]2ccc(c3cc(OC(F)(F)F)ccc32)NCc2ccc(cc2)CN1 |
| 6.9 | 17 |  |  | Fc1ccc2c(c1)c1cc[n+]2Cc2cccc(c2)C[n+]2ccc(c3cc(F)ccc32)NCc2ccc(cc2)CN1 |
| 31 | 76 |  |  | FC(F)(F)c1ccc2c3cc[n+](c2c1)Cc1cccc(c1)C[n+]1ccc(c2ccc(C(F)(F)F)cc21)NCc1ccc(cc1)CN3 |
| 13.5 | 33 |  |  | FC1(F)CNc2cc[n+](c3ccccc23)CCCCC[n+]2ccc(c3ccccc32)NCC(F)(F)C1(F)F |
| 1.6 | 8.1 |  |  | FC(F)(F)c1ccc2c3cc[n+](c2c1)CCCCC[n+]1ccc(c2ccc(C(F)(F)F)cc21)NCCCCCN3 |
| 2.6 | 5.9 |  |  | CC1CCNc2cc[n+](c3ccccc23)CCCCC[n+]2ccc(c3ccccc32)NCC1 |
| 2.1 | 4.1 |  |  | O=[N+]([O-])c1ccc2c(c1)c1cc[n+]2CCCCC[n+]2ccc(c3cc([N+](=O)[O-])ccc32)NCCCCCN1 |

| EMR [1] | IC50 [2] [nM] | IC50 [3] [nM] | EMR [4] | Compound |
| --- | --- | --- | --- | --- |
| 11 | 27 |  |  | FC(F)(F)c1ccc2c(c1)c1cc[n+]2Cc2cccc(c2)C[n+]2ccc(c3cc(C(F)(F)F)ccc32)NCc2ccc(cc2)CN1 |
| 136 | 348 |  |  | Oc1c2cc(I)cc1CNc1cc[n+](c3ccccc13)CCCCC[n+]1ccc(c3ccccc31)NC2 |
| 1.04 | 2.3 |  |  | Nc1ccc2c(c1)c1cc[n+]2CCCCC[n+]2ccc(c3cc(N)ccc32)NCCCCCN1 |
| 2.3 | 5.2 |  |  | CC1CCNc2cc[n+](c3ccccc23)CCC(C)CC[n+]2ccc(c3ccccc32)NCC1 (configuration not stated) |
| 17 | 58 |  |  | c1ccc2c(c1)c1cc[n+]2CCOCC[n+]2ccc(c3ccccc32)NCCSCCN1 |
| 4.1 | 9.8 |  |  | COc1ccc2c3cc[n+](c2c1)Cc1cccc(c1)C[n+]1ccc(c2ccc(OC)cc21)NCc1ccc(cc1)CN3 |
| 0.91 | 3.2 |  |  | OC1CCNc2cc[n+](c3ccccc23)CCCCC[n+]2ccc(c3ccccc32)NCC1 |
| 12 |  |  |  | c1cc2cc(c1)CNc1cc[n+](c3ccccc13)CCCCC[n+]1ccc(c3ccccc31)NC2 [listing 1 of 3 here] |
| 7.3 | 19 |  |  | Clc1ccc2c3cc[n+](c2c1)Cc1cccc(c1)C[n+]1ccc(c2ccc(Cl)cc21)NCc1ccc(cc1)CN3 |
| 1.1 | 4 |  |  | FC(F)(F)c1ccc2c(c1)c1cc[n+]2CCCCC[n+]2ccc(c3cc(C(F)(F)F)ccc32)NCCCCCN1 |
| 5.1 | 17 |  |  | c1ccc2c(c1)c1cc[n+]2CCOCC[n+]2ccc(c3ccccc32)NCCOCCN1 |
| 1.4 | 4.8 |  |  | c1ccc2c(c1)c1cc[n+]2CCOCC[n+]2ccc(c3ccccc32)NCCCCCN1 |
| 1.7 | 3.7 |  |  | Nc1ccc2c(c1)c1cc[n+]2Cc2cccc(c2)C[n+]2ccc(c3cc(N)ccc32)NCc2ccc(cc2)CN1 |
| 8 | 21 |  |  | Clc1ccc2c(c1)c1cc[n+]2Cc2cccc(c2)C[n+]2ccc(c3cc(Cl)ccc32)NCc2ccc(cc2)CN1 |
| 8.6 | 21 |  |  | Clc1cc(Cl)c2c3cc[n+](c2c1)CCCCC[n+]1ccc(c2c(Cl)cc(Cl)cc21)NCCCCCN3 |
| 1.8 | 3.9 |  |  | Oc1ccc2c(c1)c1cc[n+]2CCCCC[n+]2ccc(c3cc(O)ccc32)NCCCCCN1 |
| 1.1 | 3 |  |  | COc1ccc2c3cc[n+](c2c1)CCCCC[n+]1ccc(c2ccc(OC)cc21)NCCCCCN3 |
| 47 | 124 |  | 0.14 | CN1CCCCCN(C)c2cc[n+](c3ccccc23)CCCCC[n+]2ccc1c1ccccc12 |
| 25 | 124 |  |  | c1ccc2c(c1)c1cc[n+]2CCCCC[n+]2ccc(c3ccccc32)SCCCCCS1 |

| EMR [1] | IC50 [2] [nM] | IC50 [3] [nM] | EMR [4] | Compound |
| --- | --- | --- | --- | --- |
| 2 | 3.8 |  |  | Cc1ccc2c(c1)c1cc[n+]2CCCCC[n+]2ccc(c3cc(C)ccc32)NCCCCCN1 |
| 5 | 17 |  |  | c1ccc2c(c1)c1cc[n+]2CCCCC[n+]2ccc(c3ccccc32)NCCOCCN1 |
| 7.4 | 15 |  |  | COc1ccc2c(c1)c1cc[n+]2Cc2cccc(c2)C[n+]2ccc(c3cc(OC)ccc32)NCc2ccc(cc2)CN1 |
|  | 33 |  |  | c1cc2cc(c1)CNc1cc[n+](c3ccccc13)CCCCC[n+]1ccc(c3ccccc31)NC2 [listing 2 of 3 here] |
| 2.1 | 4.1 |  |  | Fc1ccc2c(c1)c1cc[n+]2CCCCC[n+]2ccc(c3cc(F)ccc32)NCCCCCN1 |
| 83 | 300 |  |  | c1ccc2c(c1)c1cc[n+]2CCC2(CC[n+]3ccc(c4ccccc43)NCCC3(CCN1)OCCO3)OCCO2 |
| 2.6 | 5.1 |  |  | O=[N+]([O-])c1ccc2c(c1)c1cc[n+]2Cc2cccc(c2)C[n+]2ccc(c3cc([N+](=O)[O-])ccc32)NCc2ccc(cc2)CN1 |
|  |  | 31 |  | c1cc2cc(c1)CNc1cc[n+](c3ccccc13)CCCCC[n+]1ccc(c3ccccc31)NC2 [listing 3 of 3 here] |
| 5.6 | 14 |  |  | C1#CCNc2cc[n+](c3ccccc23)CCCCC[n+]2ccc(c3ccccc32)NC1 |
| 7.6 | 19 |  |  | Cc1ccc2c(c1)c1cc[n+]2Cc2cccc(c2)C[n+]2ccc(c3cc(C)ccc32)NCc2ccc(cc2)CN1 |
| 1.2 | 4.1 |  |  | c1ccc2c(c1)c1cc[n+]2CCSCC[n+]2ccc(c3ccccc32)NCCCCCN1 |
| 1.8 | 4.4 |  |  | c1ccc2c(c1)c1cc[n+]2Cc2ccc(cc2)C[n+]2ccc(c3ccccc32)NCCCCCN1 |
| 54 | 114 |  |  | c1ccc2c(c1)c1cc[n+]2CCCCC[n+]2ccc(c3ccccc32)NCC2CCC(CC2)CN1 |
| 38 | 97 |  |  | COc1c2cccc1CNc1cc[n+](c3ccccc13)CCCCC[n+]1ccc(c3ccccc31)NC2 |
| 10 | 24 |  |  | Clc1cc(Cl)c2c3cc[n+](c2c1)Cc1cccc(c1)C[n+]1ccc(c2c(Cl)cc(Cl)cc21)NCc1ccc(cc1)CN3 |
| 0.53 | 2.6 |  |  | Clc1ccc2c3cc[n+](c2c1)CCCCC[n+]1ccc(c2ccc(Cl)cc21)NCCCCCN3 |
| 0.81 | 1.7 |  |  | c1cc2cc(c1)C[n+]1ccc(c3ccccc31)NCC1CCC(CC1)CNc1cc[n+](c3ccccc13)C2 |
| 60 | 214 |  |  | c1ccc2c(c1)c1cc[n+]2CCCCC[n+]2ccc(c3ccccc32)NCCC2(CCN1)OCCO2 |

| Compound | EMR [1] | IC50 [2] [nM] | IC50 [3] [nM] | EMR [4] |
| --- | --- | --- | --- | --- |
| c1ccc2c(c1)c1cc[n+]2CCCCC[n+]2ccc(c3ccccc32)NCCCCCN1 |  | 2.7 |  |  |
| c1cc2cc(c1)C[n+]1ccc(c3ccccc31)NCc1ccc(cc1)CNc1cc[n+](c3ccccc13)C2 | 1.44 | 4.1 |  |  |
